Assay results taken from ChEMBL document CHEMBL1157043, “An eco-friendly synthesis and antimicrobial activities of dihydro-2H-benzo- and naphtho-1,3-oxazine derivatives” (Eur J Med Chem, 2010).
≈ marks a conversion by molar mass, not a printed value.

Legend:
[1] = system: Candida albicans; test: Antimicrobial activity against Candida albicans after 24 hrs; format: functional
How it was run: (§1)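 Broth microdilution per NCCLS guidelines in MOPS-buffered RPMI 1640. Starting inoculum was 1-5 × 10^3 cfu/mL, and plates were incubated at 35 °C. MIC was read spectrophotometrically at 492 nm after 24–48 h for yeasts and 72–96 h for mycelial fungi.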

[2] = system: Cryptococcus neoformans; test: Antimicrobial activity against Cryptococcus neoformans after 24 hrs; format: functional; how it was run: as §1
[3] = system: Sporothrix schenckii; test: Antimicrobial activity against Sporothrix schenckii after 24 hrs; format: functional; how it was run: as §1
[4] = system: Candida parapsilosis; test: Antimicrobial activity against Candida parapsilosis ATCC 22019 after 24 hrs; format: functional; details: Lodderomyces parapsilosis, ATCC 22019, 24 h; how it was run: as §1
[5] = system: Klebsiella pneumoniae; test: Antimicrobial activity against Klebsiella pneumoniae after 24 hrs; format: functional
How it was run: (§2)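 NCCLS microdilution in Mueller Hinton broth. Strains were grown 24 h on nutrient agar at 37 °C, suspended at about 1.0–2.0 × 10^7 cells/mL (McFarland-matched) in saline with 0.05% Tween 20, then diluted 100 µL into 10 mL medium. Compounds were taken from a 1 mg/mL DMSO stock as twofold dilutions, top final 50 µg/mL. Incubation was 35 °C in a moist, dark chamber, and MIC was read spectrophotometrically at 24 h.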

[6] = system: Escherichia coli; test: Antimicrobial activity against Escherichia coli after 24 hrs; format: functional; how it was run: as §2
[7] = system: Pseudomonas aeruginosa; test: Antimicrobial activity against Pseudomonas aeruginosa after 24 hrs; format: functional; how it was run: as §2
[8] = system: Staphylococcus aureus; test: Antimicrobial activity against Staphylococcus aureus after 24 hrs; format: functional; how it was run: as §2
[9] = system: Aspergillus fumigatus; test: Antimicrobial activity against Aspergillus fumigatus after 72 to 96 hrs
[10] = system: Trichophyton mentagrophytes; test: Antimicrobial activity against Trichophyton mentagrophytes after 72 to 96 hrs
[11] = system: L929; test: Cytotoxicity against mouse L929 cells at 6.25 ug/ml after 24 hrs by MTT assay; format: cell-based; details: l929, 24 h
How it was run: (§3)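 L929 mouse fibroblasts were grown in RPMI 1640 with 10% FBS at 37 °C under 5% CO2 and seeded at 1.0 × 10^5 cells/mL. At 80% confluence the medium was switched to serum-free RPMI, and cells were exposed 24 h to 0.09–25 µg/mL in twofold steps. After PBS washes, cells got 0.5 mg/mL MTT for 4 h at 37 °C, then DMSO for 30 min at room temperature. Viability was calculated as (A570−A630) relative to untreated cells.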

[12] = system: L929; test: Cytotoxicity against mouse L929 cells assessed as change in morphology at 6.25 ug/ml after 24 hrs […]; format: cell-based; details: l929, 24 h
How it was run: (§4)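 L929 fibroblasts (serum-free RPMI, 37 °C, 5% CO2) were exposed to compound for 24 h, then fixed and stained with Giemsa for 30 min at 37 °C. Excess stain was washed off with PBS, plates were air-dried, and cell morphology was examined under a phase contrast microscope against untreated controls.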

[13] = Cytotoxicity against mouse L929 cells assessed as viability at 12.5 to 25 ug/ml after 24 hrs by MTT assay; format: cell-based; details: read-out: Activity; how it was run: as §3
[14] = system: L929; test: Cytotoxicity against mouse L929 cells assessed as change in cellular morphology at 12.5 to 25 ug/ml after 24 hrs […]; format: cell-based; details: l929, 24 h; how it was run: as §4

Compound	MIC [1] [µg/mL]	MIC [2] [µg/mL]	MIC [3] [µg/mL]	MIC [4] [µg/mL]	MIC [5] [µg/mL]	MIC [6] [µg/mL]	MIC [7] [µg/mL]	MIC [8] [µg/mL]	MIC [9] [µg/mL]	MIC [10] [µg/mL]	Activity [11]	Activity [12]	viability at 24 h [13] [%]	Activity [14]
Cc1ccc(N2COc3ccc(Cl)cc3C2)cc1	25 (≈ 96.3 µM)	50 (≈ 193 µM)	6.25 (≈ 24.1 µM)	25 (≈ 96.3 µM)	25 (≈ 96.3 µM)	6.25 (≈ 24.1 µM)	> 50	12.5 (≈ 48.1 µM)	25 (≈ 96.3 µM)	12.5 (≈ 48.1 µM)	–	–	–	–
c1ccc2c3c(ccc2c1)OCN(C1CCCCC1)C3	50 (≈ 187 µM)	50 (≈ 187 µM)	50 (≈ 187 µM)	> 50	> 50	> 50	> 50	> 50	> 50	25 (≈ 93.5 µM)	–	–	–	–
Clc1ccc2c(c1)CN(c1ccccc1)CO2	50 (≈ 203 µM)	50 (≈ 203 µM)	6.25 (≈ 25.4 µM)	50 (≈ 203 µM)	50 (≈ 203 µM)	12.5 (≈ 50.9 µM)	> 50	25 (≈ 102 µM)	25 (≈ 102 µM)	12.5 (≈ 50.9 µM)	–	–	–	–
CCCCN1COc2ccccc2C1	> 50	> 50	50 (≈ 261 µM)	> 50	> 50	50 (≈ 261 µM)	> 50	> 50	> 50	50 (≈ 261 µM)	–	–	–	–
Cc1ccc2c(c1)CN(CCN1COc3ccc(C)cc3C1)CO2	50 (≈ 154 µM)	50 (≈ 154 µM)	12.5 (≈ 38.5 µM)	50 (≈ 154 µM)	> 50	> 50	> 50	> 50	50 (≈ 154 µM)	25 (≈ 77.1 µM)	–	–	–	–
c1ccc(CN2COc3ccc4ccccc4c3C2)cc1	> 50	> 50	50 (≈ 182 µM)	> 50	> 50	> 50	> 50	> 50	> 50	50 (≈ 182 µM)	–	–	–	–
c1ccc2c(c1)CN(CCN1COc3ccccc3C1)CO2	> 50	50 (≈ 169 µM)	25 (≈ 84.4 µM)	> 50	> 50	> 50	> 50	> 50	50 (≈ 169 µM)	25 (≈ 84.4 µM)	–	–	–	–
Clc1cc(Cl)c2c(c1)CN(CCN1COc3c(Cl)cc(Cl)cc3C1)CO2	50 (≈ 115 µM)	25 (≈ 57.6 µM)	> 50	50 (≈ 115 µM)	1.56 (≈ 3.59 µM)	> 50	> 50	0.39 (≈ 0.898 µM)	50 (≈ 115 µM)	25 (≈ 57.6 µM)	Non-toxic	Non-toxic	> 90	Toxic
OC(Cn1cncn1)(Cn1cncn1)c1ccc(F)cc1F [FLUCONAZOLE]	0.5 (≈ 1.63 µM)	1 (≈ 3.27 µM)	2 (≈ 6.53 µM)	1 (≈ 3.27 µM)	–	–	–	–	2 (≈ 6.53 µM)	1 (≈ 3.27 µM)	–	–	–	–
Clc1ccccc1N1COc2c(Cl)ccc(Cl)c2C1	> 50	50 (≈ 159 µM)	12.5 (≈ 39.7 µM)	50 (≈ 159 µM)	6.25 (≈ 19.9 µM)	> 50	50 (≈ 159 µM)	12.5 (≈ 39.7 µM)	50 (≈ 159 µM)	12.5 (≈ 39.7 µM)	Non-toxic	Non-toxic	> 90	Toxic
Cc1ccc2c(c1)CN(c1ccccc1)CO2	> 50	> 50	12.5 (≈ 55.5 µM)	50 (≈ 222 µM)	50 (≈ 222 µM)	25 (≈ 111 µM)	> 50	50 (≈ 222 µM)	50 (≈ 222 µM)	25 (≈ 111 µM)	–	–	–	–
Cc1ccc2c(c1)CN(c1ccccc1Cl)CO2	50 (≈ 193 µM)	25 (≈ 96.3 µM)	12.5 (≈ 48.1 µM)	50 (≈ 193 µM)	> 50	50 (≈ 193 µM)	50 (≈ 193 µM)	> 50	50 (≈ 193 µM)	12.5 (≈ 48.1 µM)	–	–	–	–
Clc1ccc(Cl)c(N2COc3ccc4ccccc4c3C2)c1	> 50	> 50	> 50	> 50	> 50	50 (≈ 151 µM)	> 50	> 50	> 50	50 (≈ 151 µM)	–	–	–	–
c1ccc(N2COc3c(ccc4ccccc34)C2)cc1	> 50	> 50	> 50	> 50	> 50	> 50	> 50	> 50	> 50	> 50	–	–	–	–
Cc1ccc(N2COc3ccc(C)cc3C2)cc1	50 (≈ 209 µM)	50 (≈ 209 µM)	12.5 (≈ 52.2 µM)	50 (≈ 209 µM)	50 (≈ 209 µM)	25 (≈ 104 µM)	> 50	25 (≈ 104 µM)	50 (≈ 209 µM)	12.5 (≈ 52.2 µM)	–	–	–	–
c1ccc2c(c1)CN(C1CCCCC1)CO2	> 50	> 50	> 50	> 50	> 50	> 50	> 50	> 50	> 50	50 (≈ 230 µM)	–	–	–	–
Clc1cc(Cl)c(N2COc3ccc4ccccc4c3C2)c(Cl)c1	> 50	> 50	> 50	> 50	> 50	> 50	> 50	> 50	> 50	50 (≈ 137 µM)	–	–	–	–
Fc1ccc(N2COc3ccc4ccccc4c3C2)cc1	> 50	50 (≈ 179 µM)	50 (≈ 179 µM)	> 50	50 (≈ 179 µM)	> 50	50 (≈ 179 µM)	> 50	> 50	25 (≈ 89.5 µM)	–	–	–	–
Brc1ccc(N2COc3ccc4ccccc4c3C2)cc1	> 50	50 (≈ 147 µM)	50 (≈ 147 µM)	> 50	> 50	> 50	50 (≈ 147 µM)	> 50	> 50	50 (≈ 147 µM)	–	–	–	–
CC(=O)N1CCN(c2ccc(OCC3COC(Cn4ccnc4)(c4ccc(Cl)cc4Cl)O3)cc2)CC1 (stereo not drawn) [KETOCONAZOLE]	0.002 (≈ 0.00376 µM)	0.001 (≈ 0.00188 µM)	0.031 (≈ 0.0583 µM)	0.031 (≈ 0.0583 µM)	–	–	–	–	2 (≈ 3.76 µM)	4 (≈ 7.53 µM)	–	–	–	–
Clc1ccc(N2COc3ccc4ccccc4c3C2)cc1	> 50	50 (≈ 169 µM)	50 (≈ 169 µM)	> 50	50 (≈ 169 µM)	> 50	50 (≈ 169 µM)	> 50	> 50	25 (≈ 84.5 µM)	–	–	–	–
c1ccc(N2COc3ccc4ccccc4c3C2)cc1	50 (≈ 191 µM)	> 50	25 (≈ 95.7 µM)	> 50	> 50	50 (≈ 191 µM)	50 (≈ 191 µM)	> 50	> 50	> 50	–	–	–	–
GENTAMICIN	–	–	–	–	0.78	0.78	0.78	0.39	–	–	–	–	–	–
Clc1ccc(N2COc3ccc4ccccc4c3C2)c(Cl)c1	> 50	> 50	> 50	> 50	> 50	> 50	> 50	> 50	> 50	50 (≈ 151 µM)	–	–	–	–
CCCCN1COc2ccc3ccccc3c2C1	> 50	50 (≈ 207 µM)	50 (≈ 207 µM)	> 50	> 50	> 50	> 50	> 50	> 50	25 (≈ 104 µM)	–	–	–	–
CC1(C)S[C@@H]2[C@H](NC(=O)[C@H](N)c3ccccc3)C(=O)N2[C@H]1C(=O)O [AMPICILLIN]	–	–	–	–	0.39 (≈ 1.12 µM)	50 (≈ 143 µM)	50 (≈ 143 µM)	0.19 (≈ 0.544 µM)	–	–	–	–	–	–
Cc1cccc2c1OCN(c1ccccc1)C2	50 (≈ 222 µM)	> 50	25 (≈ 111 µM)	50 (≈ 222 µM)	> 50	25 (≈ 111 µM)	> 50	50 (≈ 222 µM)	50 (≈ 222 µM)	25 (≈ 111 µM)	–	–	–	–
CCCCN1COc2ccc(Cl)cc2C1	> 50	> 50	25 (≈ 111 µM)	> 50	> 50	> 50	> 50	> 50	> 50	50 (≈ 222 µM)	–	–	–	–
c1ccc(N2COc3ccccc3C2)cc1	> 50	> 50	25 (≈ 118 µM)	50 (≈ 237 µM)	> 50	50 (≈ 237 µM)	> 50	> 50	50 (≈ 237 µM)	25 (≈ 118 µM)	–	–	–	–
